For one compound, Activity results are on record in ChEMBL document CHEMBL1938286, “A concise synthesis of viscolin, and its anti-inflammatory effects through the suppression of iNOS, COX-2, ERK phosphorylation and proinflammatory cytokines expressions” (Eur J Med Chem, 2012).

Test [1] concerns Mus musculus. Briefly: Antiinflammatory activity in carrageenan-stimulated ICR mouse assessed as decrease in neutrophil number at 8 mg/kg, ip measured after 5 hrs. It counts as functional, organism-based. Set-up: dose 8 mg/kg. An outline of the steps: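 Male ICR mice were dosed 30 min before intraplantar carrageenan, and paw biopsies were taken 5 h later. Tissue was fixed in Dietric solution for 1 week at room temperature, dehydrated in graded ethanol and paraffin-embedded. 7-thickness sections were stained with hematoxylin–eosin or Van Gieson and examined by light microscopy.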

In test [2] the test system is Mus musculus. The test is described as follows: Antioxidant activity in carrageenan-stimulated ICR mouse assessed as increase in SOD activity at 10 mg/kg, ip measured after 5 hrs. It is filed as functional. As to conditions: route intraperitoneal. Put shortly:
(§1)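 Male ICR mice (n = 6 per group) received the drug 30 min before intraplantar carrageenan, and paw tissue was taken at the 5th hr. Total SOD was measured by inhibition of cytochrome c reduction, CAT by Aebi's method, and cytosolic GPx by Paglia–Valentine. Activities are in U/mg protein, given as mean ± SEM.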

The test system of test [3] is Mus musculus. Briefly: Antioxidant activity in carrageenan-stimulated ICR mouse assessed as increase in GPx activity at 10 mg/kg, ip measured after 5 hrs. It is filed as functional. As to conditions: route intraperitoneal. Put shortly: as §1
The test system of test [4] is Mus musculus. The test is described as follows: Antiinflammatory activity in ICR mouse assessed as inhibition of carrageenan-induced hind paw edema at 10 mg/kg, ip measured after 4 hrs. It counts as functional, organism-based. Set-up: dose 10 mg/kg. (Carrageenan injected into the paw causes an acute inflammation.)
Test [5] relates to Mus musculus. Briefly: Antiinflammatory activity in ICR mouse assessed as decrease in carrageenan-induced MDA level at 10 mg/kg, ip measured after 5 hrs. More on the design: dose 10 mg/kg. It is filed as functional, organism-based. Put shortly: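 Male ICR mice (n = 6 per group) were dosed 30 min before intraplantar carrageenan. MDA in the edematous paw tissue was determined at the 5th hr after carrageenan.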

The subject of test [6] is Mus musculus. The test is described as follows: Antiinflammatory activity in ICR mouse assessed as inhibition of carrageenan-induced hind paw edema at 10 mg/kg, ip. It is filed as functional, organism-based. More on the design: dose 10 mg/kg.
The test system of test [7] is Mus musculus. The test is described as follows: Down regulation of COX-2 protein expression in carrageenan-stimulated ICR mouse at 10 mg/kg, ip measured after 5 hrs by Western blot analysis. It is filed as functional. As to conditions: route intraperitoneal. An outline of the steps: (§2)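 Male ICR mice (18–25 g, n = 6 per group) received intraplantar carrageenan. Paw tissue was taken 5 h after carrageenan. Lysates were made in RIPA buffer and 30 µg protein run on SDS-PAGE/PVDF immunoblot with ECL detection. Band intensities were quantified relative to the carrageenan-alone group across three independent experiments.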

Test [8] deals with Mus musculus. The test is described as follows: Antiinflammatory activity in ICR mouse assessed as decrease in carrageenan-induced serum NO level at 10 mg/kg, ip measured after 5 hrs. More on the design: dose 10 mg/kg. It is filed as functional, organism-based. Put shortly: (§3)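 Male ICR mice (18–25 g, n = 6 per group). Carrageenan was injected intraplantar into the paw, with drug given 30 min beforehand. Serum was collected at the 5th hr. Nitrite was measured colorimetrically by Griess reaction, and TNF-α by commercial ELISA. Data are mean ± SEM.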

Test [9] deals with Mus musculus. The test is described as follows: Antiinflammatory activity in ICR mouse assessed as decrease in carrageenan-induced serum TNFalpha level at 10 mg/kg, ip measured after 5 hrs. It is filed as functional, organism-based. More on the design: dose 10 mg/kg. An outline of the steps:
as §3

In test [10] the test system is Mus musculus. The test is described as follows: Antiinflammatory activity in carrageenan-stimulated ICR mouse assessed as reduction in iNOS immunoreactive cells at 8 mg/kg, ip measured after 5 hrs. It counts as functional, organism-based. More on the design: dose 8 mg/kg.
Test [11] has as its system Mus musculus. Briefly: Antiinflammatory activity in carrageenan-stimulated ICR mouse assessed as reduction in COX2 immunoreactive cells at 8 mg/kg, ip measured after 5 hrs. It is filed as functional, organism-based. Set-up: dose 8 mg/kg.
Test [12] concerns Mus musculus. Briefly: Antioxidant activity in carrageenan-stimulated ICR mouse assessed as increase in CAT activity at 10 mg/kg, ip measured after 5 hrs. It is filed as functional. Particulars: route intraperitoneal. Put shortly:
as §1

Test [13] deals with Mus musculus. The test is described as follows: Down regulation of iNOS protein expression in carrageenan-stimulated ICR mouse at 10 mg/kg, ip measured after 5 hrs by Western blot analysis. It counts as functional. As to conditions: route intraperitoneal. Put shortly:
as §2

Calls of active or inactive are those of the source. No cut-off for these calls is given here.

In the case of `COc1ccc2c(c1)c(CC(=O)O)c(C)n2C(=O)c1ccc(Cl)cc1` [INDOMETHACIN], the outcome in test [1], in test [4], in test [5], in test [6], in test [8] and in [9] was Active. The outcome in test [10] and in test [11] was Active. Moreover, the Activity in [2] was 3.85 U/mg; in [3], 10.45 U/mg; in [7], 73.1%; in test [12], 4.65 U/mg; in test [13], 69.1%.
